ChEMBL document CHEMBL4251567 (Eur J Med Chem, 2018)

Legend:
[1] = tested on: U-937; assay: Cytotoxicity against human U937 cells assessed as cell viability at 80 uM after 44 hrs in presence of PCI-34051 by MTT assay relative to control; type: functional; conditions: U-937, 44 h, read-out: Activity
[2] = tested on: U-937; assay: Cytotoxicity against human U937 cells assessed as cell viability at 5 x 10^-4 M after 44 hrs by MTT assay relative to control; type: functional; conditions: U-937, 44 h, read-out: Activity
[3] = tested on: U-937; assay: Cytotoxicity against human U937 cells assessed as decrease in cell viability after 44 hrs by MTT assay; type: functional, cell-based; conditions: Homo sapiens, U-937, 44 h
[4] = tested on: U-937; assay: Cytotoxicity against human U937 cells assessed as cell viability at 1 x 10^-3 M after 44 hrs by MTT assay relative to control; type: functional; conditions: U-937, 44 h, read-out: Activity
[5] = tested on: U-937; assay: Cytotoxicity against human U937 cells assessed as cell viability at 3 x 10^-3 M after 44 hrs by MTT assay relative to control; type: functional; conditions: U-937, 44 h, read-out: Activity
[6] = tested on: U-937; assay: Cytotoxicity against human U937 cells assessed as cell viability at 4 x 10^-3 M after 44 hrs by MTT assay relative to control; type: functional; conditions: U-937, 44 h, read-out: Activity
[7] = tested on: U-937; assay: Cytotoxicity against human U937 cells assessed as cell viability at 80 uM after 44 hrs by MTT assay relative to control; type: functional; conditions: U-937, 44 h, read-out: Activity
[8] = tested on: U-937; assay: Cytotoxicity against human U937 cells assessed as cell viability at 2.5 x 10^-4 M after 44 hrs by MTT assay relative to control; type: functional; conditions: U-937, 44 h, read-out: Activity
[9] = molecular target: T1, Protein deacetylase HDAC6 (Homo sapiens) (UniProt Q9UBN7); assay: Inhibition of HDAC6 in human HeLa-S3 cell lysates assessed as remaining activity at 1.25 x 10^-8 M preincubated for 15 mins followed by HDAC-Glo substrate addition measured after 30 to 40 mins by […] relative to control
T1 sequence (whole entry): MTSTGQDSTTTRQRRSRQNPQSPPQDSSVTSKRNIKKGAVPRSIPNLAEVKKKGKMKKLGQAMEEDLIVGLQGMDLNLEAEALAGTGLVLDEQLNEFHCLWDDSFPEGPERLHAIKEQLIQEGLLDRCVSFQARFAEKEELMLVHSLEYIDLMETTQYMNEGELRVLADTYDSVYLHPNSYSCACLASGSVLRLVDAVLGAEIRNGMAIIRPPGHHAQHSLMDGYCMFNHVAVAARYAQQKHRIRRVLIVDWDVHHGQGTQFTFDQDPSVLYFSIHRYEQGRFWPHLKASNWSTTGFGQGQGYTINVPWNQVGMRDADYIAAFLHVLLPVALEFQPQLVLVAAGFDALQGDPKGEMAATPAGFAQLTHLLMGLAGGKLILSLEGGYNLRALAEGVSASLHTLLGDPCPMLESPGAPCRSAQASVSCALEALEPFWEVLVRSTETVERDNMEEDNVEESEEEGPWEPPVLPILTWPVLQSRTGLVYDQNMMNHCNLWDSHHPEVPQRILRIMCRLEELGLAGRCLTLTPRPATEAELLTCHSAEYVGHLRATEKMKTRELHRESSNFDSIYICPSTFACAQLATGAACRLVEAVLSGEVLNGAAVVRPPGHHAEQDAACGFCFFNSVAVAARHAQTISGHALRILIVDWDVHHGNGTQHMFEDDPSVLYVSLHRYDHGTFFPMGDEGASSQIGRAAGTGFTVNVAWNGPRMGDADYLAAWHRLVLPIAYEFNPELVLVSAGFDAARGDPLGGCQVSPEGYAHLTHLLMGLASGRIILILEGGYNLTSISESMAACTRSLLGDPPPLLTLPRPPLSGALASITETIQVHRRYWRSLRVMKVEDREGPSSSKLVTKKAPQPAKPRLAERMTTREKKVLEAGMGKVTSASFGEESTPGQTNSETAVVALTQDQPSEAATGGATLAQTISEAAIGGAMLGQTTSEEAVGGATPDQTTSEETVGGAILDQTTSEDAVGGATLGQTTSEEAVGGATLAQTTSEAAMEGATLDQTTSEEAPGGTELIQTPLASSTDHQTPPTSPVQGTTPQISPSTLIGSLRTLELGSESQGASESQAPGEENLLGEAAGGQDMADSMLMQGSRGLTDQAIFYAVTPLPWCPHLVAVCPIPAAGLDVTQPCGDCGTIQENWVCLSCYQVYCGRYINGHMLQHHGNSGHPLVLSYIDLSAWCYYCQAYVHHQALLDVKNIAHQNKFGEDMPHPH
Summary of the method: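 HDAC6 captured on an anti-HDAC6 antibody-coated plate (2 μg/mL, pH 9.4 carbonate buffer, milk-blocked). HeLa-S3 lysate loaded at 1 mg/mL, 1 h at 4 °C, then washed. 15 min RT preincubation with inhibitor in DMSO; HDAC-Glo reagent added, luminescence read at 30-40 min. Concentrations are final. Background = no-antibody well; values are % activity versus DMSO control.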

[10] = molecular target: Histone deacetylase 1 (Homo sapiens) (UniProt Q13547); assay: Inhibition of HDAC1 in human HeLa-S3 cell lysates assessed as remaining activity at 5 x 10^-6 M preincubated for 15 mins followed by HDAC-Glo substrate addition measured after 30 to 40 mins by […] relative to control
Summary of the method: (§1)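 HDAC1 was captured from HeLa-S3 lysate (100 μg/mL) onto wells precoated with anti-HDAC1 antibody (10 μg/mL, carbonate buffer pH 9.4) and milk-blocked, 1 h at 4 °C, then washed. Inhibitor in DMSO was added in HDAC-Glo buffer for 15 min at room temperature. HDAC-Glo reagent was added and luminescence read after 30-40 min. Concentrations are final. No-antibody background subtracted; % of DMSO control.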

[11] = molecular target: Histone deacetylase 2 (Homo sapiens) (UniProt Q92769); assay: Inhibition of HDAC2 in human HeLa-S3 cell lysates assessed as remaining activity at 4 x 10^-5 M preincubated for 15 mins followed by HDAC-Glo substrate addition measured after 30 to 40 mins by […] relative to control
Summary of the method: (§2)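 Same antibody-capture format as the other class I isoforms. HeLa-S3 lysate added at 100 μg/mL for HDAC1 and HDAC2, 1 h at 4 °C, then washed. Inhibitor in DMSO preincubated 15 min at RT; HDAC-Glo reagent added and luminescence read after 30-40 min. Concentrations are final. Signal corrected against a well without antibody; activity expressed as % of DMSO control.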

[12] = molecular target: Histone deacetylase 3 (Homo sapiens) (UniProt O15379); assay: Inhibition of HDAC3 in human HeLa-S3 cell lysates assessed as remaining activity at 1 x 10^-5 M preincubated for 15 mins followed by HDAC-Glo substrate addition measured after 30 to 40 mins by […] relative to control
Summary of the method: (§3)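 Antibody-capture (ELISA-type) assay: HDAC antibody coated in carbonate/bicarbonate buffer pH 9.4, wells blocked with 5% milk in TBST. HeLa-S3 lysate added at 1 mg/mL for HDAC3, 1 h at 4 °C, then washed. Inhibitor in DMSO preincubated 15 min at RT in HDAC-Glo buffer. HDAC-Glo reagent added, luminescence read after 30-40 min. Concentrations are final. Background = no-antibody well; activity given as % of DMSO control.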

[13] = molecular target: Histone deacetylase 1 (Homo sapiens) (UniProt Q13547); assay: Inhibition of HDAC1 in human HeLa-S3 cell lysates assessed as remaining activity at 2 x 10^-5 M preincubated for 15 mins followed by HDAC-Glo substrate addition measured after 30 to 40 mins by […] relative to control; summary of the method: as §1
[14] = molecular target: Histone deacetylase 3 (Homo sapiens) (UniProt O15379); assay: Inhibition of HDAC3 in human HeLa-S3 cell lysates assessed as remaining activity at 4 x 10^-5 M preincubated for 15 mins followed by HDAC-Glo substrate addition measured after 30 to 40 mins by […] relative to control; summary of the method: as §3
[15] = molecular target: Histone deacetylase 1 (Homo sapiens) (UniProt Q13547); assay: Inhibition of HDAC1 in human HeLa-S3 cell lysates assessed as remaining activity at 8 x 10^-5 M preincubated for 15 mins followed by HDAC-Glo substrate addition measured after 30 to 40 mins by […] relative to control
[16] = molecular target: Histone deacetylase 3 (Homo sapiens) (UniProt O15379); assay: Inhibition of HDAC3 in human HeLa-S3 cell lysates assessed as remaining activity at 8 x 10^-5 M preincubated for 15 mins followed by HDAC-Glo substrate addition measured after 30 to 40 mins by […] relative to control; summary of the method: as §3
[17] = molecular target: Histone deacetylase 2 (Homo sapiens) (UniProt Q92769); assay: Inhibition of HDAC2 in human HeLa-S3 cell lysates assessed as remaining activity at 2 x 10^-5 M preincubated for 15 mins followed by HDAC-Glo substrate addition measured after 30 to 40 mins by fluorimetric method relative to control; summary of the method: as §2
[18] = molecular target: Histone deacetylase 1 (Homo sapiens) (UniProt Q13547); assay: Inhibition of HDAC1 in human HeLa-S3 cell lysates assessed as remaining activity at 1 x 10^-5 M preincubated for 15 mins followed by HDAC-Glo substrate addition measured after 30 to 40 mins by fluorimetric method relative to control; summary of the method: as §1
[19] = molecular target: Histone deacetylase 2 (Homo sapiens) (UniProt Q92769); assay: Inhibition of HDAC2 in human HeLa-S3 cell lysates assessed as remaining activity at 5 x 10^-6 M preincubated for 15 mins followed by HDAC-Glo substrate addition measured after 30 to 40 mins by […] relative to control; summary of the method: as §2
[20] = molecular target: Histone deacetylase 3 (Homo sapiens) (UniProt O15379); assay: Inhibition of HDAC3 in human HeLa-S3 cell lysates assessed as remaining activity at 2 x 10^-5 M preincubated for 15 mins followed by HDAC-Glo substrate addition measured after 30 to 40 mins by […] relative to control; summary of the method: as §3
[21] = molecular target: Histone deacetylase 2 (Homo sapiens) (UniProt Q92769); assay: Inhibition of HDAC2 in human HeLa-S3 cell lysates assessed as remaining activity at 8 x 10^-5 M preincubated for 15 mins followed by HDAC-Glo substrate addition measured after 30 to 40 mins by […] relative to control; summary of the method: as §2
[22] = molecular target: Histone deacetylase 1 (Homo sapiens) (UniProt Q13547); assay: Inhibition of HDAC1 in human HeLa-S3 cell lysates assessed as remaining activity at 4 x 10^-5 M preincubated for 15 mins followed by HDAC-Glo substrate addition measured after 30 to 40 mins by […] relative to control; summary of the method: as §1
[23] = molecular target: Histone deacetylase 3 (Homo sapiens) (UniProt O15379); assay: Inhibition of HDAC3 in human HeLa-S3 cell lysates assessed as remaining activity at 5 x 10^-6 M preincubated for 15 mins followed by HDAC-Glo substrate addition measured after 30 to 40 mins by […] relative to control; summary of the method: as §3
[24] = tested on: U-937; assay: Cytotoxicity against human U937 cells assessed as cell viability at 200 uM after 44 hrs by MTT assay relative to control; type: functional; conditions: U-937, 44 h, read-out: Activity
[25] = tested on: U-937; assay: Cytotoxicity against human U937 cells assessed as cell viability at 200 uM after 44 hrs in presence of tubastatin by MTT assay relative to control; type: functional; conditions: U-937, 44 h, read-out: Activity
[26] = tested on: U-937; assay: Cytotoxicity against human U937 cells assessed as cell viability at 5 x 10^-3 M after 44 hrs by MTT assay relative to control; type: functional; conditions: U-937, 44 h, read-out: Activity
[27] = tested on: U-937; assay: Cytotoxicity against human U937 cells assessed as cell viability at 1.25 x 10^-3 M after 44 hrs by MTT assay relative to control; type: functional; conditions: U-937, 44 h, read-out: Activity
[28] = tested on: U-937; assay: Cytotoxicity against human U937 cells assessed as cell viability at 2.5 x 10^-3 M after 44 hrs by MTT assay relative to control; type: functional; conditions: U-937, 44 h, read-out: Activity

Histone deacetylase 2 (Homo sapiens), sequence (Q92769 whole entry, canonical isoform): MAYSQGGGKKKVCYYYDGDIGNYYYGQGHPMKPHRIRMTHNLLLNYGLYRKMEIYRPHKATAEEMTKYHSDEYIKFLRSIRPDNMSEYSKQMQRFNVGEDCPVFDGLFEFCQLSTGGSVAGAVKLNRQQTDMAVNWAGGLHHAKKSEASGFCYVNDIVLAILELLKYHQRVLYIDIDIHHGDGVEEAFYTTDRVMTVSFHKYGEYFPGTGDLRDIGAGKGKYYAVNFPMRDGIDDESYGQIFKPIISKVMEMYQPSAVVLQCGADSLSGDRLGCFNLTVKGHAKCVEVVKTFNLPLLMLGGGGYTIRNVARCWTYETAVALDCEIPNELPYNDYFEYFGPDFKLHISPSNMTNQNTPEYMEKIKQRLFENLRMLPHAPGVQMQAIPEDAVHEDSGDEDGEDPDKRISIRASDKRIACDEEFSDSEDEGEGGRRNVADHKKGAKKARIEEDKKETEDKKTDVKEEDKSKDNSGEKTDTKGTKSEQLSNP
Histone deacetylase 1 (Homo sapiens), sequence (Q13547 whole entry): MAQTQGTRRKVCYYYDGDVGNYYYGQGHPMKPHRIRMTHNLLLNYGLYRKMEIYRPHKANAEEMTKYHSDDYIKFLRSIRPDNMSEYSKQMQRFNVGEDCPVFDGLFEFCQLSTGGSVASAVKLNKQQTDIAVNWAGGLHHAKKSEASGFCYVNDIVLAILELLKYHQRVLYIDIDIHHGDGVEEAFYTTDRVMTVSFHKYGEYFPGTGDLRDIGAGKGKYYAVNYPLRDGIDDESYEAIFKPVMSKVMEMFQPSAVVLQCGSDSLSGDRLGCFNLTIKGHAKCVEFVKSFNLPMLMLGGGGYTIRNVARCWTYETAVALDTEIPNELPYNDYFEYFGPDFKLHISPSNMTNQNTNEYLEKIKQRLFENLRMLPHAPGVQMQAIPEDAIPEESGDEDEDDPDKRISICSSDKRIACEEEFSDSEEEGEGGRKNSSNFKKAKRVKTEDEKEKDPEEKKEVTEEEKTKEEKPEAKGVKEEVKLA
Histone deacetylase 3 (Homo sapiens), sequence (O15379 whole entry): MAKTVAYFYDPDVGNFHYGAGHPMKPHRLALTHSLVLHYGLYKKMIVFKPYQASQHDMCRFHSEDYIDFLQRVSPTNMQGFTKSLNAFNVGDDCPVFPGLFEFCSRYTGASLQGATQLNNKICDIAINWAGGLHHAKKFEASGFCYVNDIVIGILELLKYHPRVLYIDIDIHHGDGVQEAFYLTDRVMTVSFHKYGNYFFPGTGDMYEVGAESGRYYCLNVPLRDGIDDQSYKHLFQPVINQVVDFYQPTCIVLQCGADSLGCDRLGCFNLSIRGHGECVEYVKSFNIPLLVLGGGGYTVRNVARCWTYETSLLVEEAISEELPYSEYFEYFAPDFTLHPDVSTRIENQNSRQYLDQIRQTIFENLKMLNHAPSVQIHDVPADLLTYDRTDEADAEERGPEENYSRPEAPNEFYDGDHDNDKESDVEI

CN1CCc2c(c3ccccc3n2Cc2ccc(C(=O)NO)cc2)C1 [TUBASTATIN A]
viability at 80 µM [1]: 13%
viability at 500 µM [2]: 68%
EC50 [3]: 83 µM
viability at 1000 µM [4]: 38%
viability at 3000 µM [5]: 19%
viability at 4000 µM [6]: 17%
viability at 80 µM [7]: 44%
viability at 250 µM [8]: 82%

O=C(CC[C@@H](CCCC(=O)Nc1ccccc1)Cc1ccccc1)NO
Activity [9]: 67%
Activity [10]: 88%
Activity [11]: 43%
Activity [12]: 77%
Activity [13]: 53%
Activity [14]: 39%
Activity [15]: 24%
Activity [16]: 25%
Activity [17]: 71%
Activity [18]: 72%
Activity [19]: 96%
Activity [20]: 54%
Activity [21]: 29%
Activity [22]: 38%
Activity [23]: 89%

COc1ccc(Cn2ccc3ccc(C(=O)NO)cc32)cc1
viability at 200 µM [24]: 62%
viability at 500 µM [2]: 85%
viability at 200 µM [25]: 13%
EC50 [3]: 210 µM
viability at 5000 µM [26]: 9%
viability at 1250 µM [27]: 71%
viability at 2500 µM [28]: 50%
